Results gathered from unrelated publications.
Compare with care: the assays were run in different laboratories.
Target: Mitogen-activated protein kinase kinase kinase kinase 5 (MAP4K5, Homo sapiens, UniProt Q9Y4K4)

SMILES	assay	setting	remaining binding [%]
C[C@H]1CCN(c2nccc(-c3cnn4ncccc34)n2)C1	binding	1 µM	90
CNC(=O)c1ccc(Nc2ncc(C(F)(F)F)c(NCc3nccnc3N(C)S(C)(=O)=O)n2)cc1	cell-free assay, competition with immobilised ligand	0.1 µM	100
c1cncc(-c2cccc(Nc3nccc(NC4CCCCC4)n3)c2)c1	binding, competition with immobilised ligand	10 µM	91
CCN1CCN(Cc2ccc(C(=O)Nc3ccc(C)c(Oc4ccc5c(c4)CC(=O)N5)c3)cc2C(F)(F)F)CC1	binding, competition with immobilised ligand	1 µM	100
COc1cnc(Nc2cccc(S(N)(=O)=O)c2)nc1N1CCN(c2ccccc2)C(=O)C1	binding, competition with immobilised ligand	1 µM	100
Cc1cnn2ncc(-c3ccnc(N(C)C)n3)c2c1	binding	1 µM	67
CC(=O)c1c(NS(C)(=O)=O)c2cc(-c3ccc(Cl)cc3)c(-c3ccc(Cl)cc3Cl)nc2n(C)c1=O	cell-free assay, competition with immobilised ligand	1 µM	100
CN(CCCC(F)(F)F)c1nccc(-c2cnn3ncccc23)n1	binding	1 µM	100
C[C@@H](c1ccc(-n2cnc3c(N)ncnc32)cc1)N1CCc2nn(C)c(Cc3ccccc3)c2C1=O	binding, competition with immobilised ligand	0.1 µM	87
O=C(NCCCN1CCOCC1)c1ccc(Nc2ncc(Cl)c(-c3ccc(Cl)s3)n2)cc1	binding, competition with immobilised ligand	1 µM	63
O=C(O)[C@@H]1[C@@H](Cn2nnc3ccccc3c2=O)CC[C@H]1C(=O)c1ccc(OCCC2CCOCC2)cc1	cell-free assay, competition with immobilised ligand	1 µM	100
O=C(NCCCN1CCOCC1)c1ccc(Nc2nccc(-c3cc4ccccc4s3)n2)cc1	binding, competition with immobilised ligand	1 µM	82
CC1CCCN1c1nccc(-c2cnn3ncccc23)n1 (stereo not drawn)	binding	1 µM	100
CC(=O)Nc1c(C(C)=O)c(=O)n(C)c2nc(-c3ccc(Cl)cc3Cl)c(-c3ccc(Cl)cc3)cc12	cell-free assay, competition with immobilised ligand	1 µM	100
CN(C)c1ncc(F)c(-c2cnn3ncccc23)n1	binding	1 µM	100
O=C(N1CCS(=O)(=O)CC1)N1C[C@H](c2ccc(OC(F)(F)F)cc2)C[C@H](c2nc(C3CC3)no2)C1	cell-free assay, competition with immobilised ligand	1 µM	100
C=CC(=O)N1CCC(C(=O)NCC(=O)N2CCN(c3nc(-c4cnc(N)nc4C(F)F)nc(N4CCOCC4)n3)CC2)CC1	binding, competition with immobilised ligand	1 µM	95
O=C(Nc1c[nH]nc1C(=O)NC1CCNCC1)c1cc(F)cc(F)c1	binding, competition with immobilised ligand	1 µM	100
N[C@H]1CCN(c2nccc(-c3cnn4ncccc34)n2)C1	binding	1 µM	100
Cc1c(NC(=O)c2cc(C(N)=O)nc3cc(F)ccc23)c(C(F)(F)F)nn1Cc1ccc(C#N)cc1	cell-free assay, competition with immobilised ligand	1 µM	74
Nc1ncc2c(n1)-c1c([nH]c3ccc(C#CC4CC4)cc13)CCCC2	binding, competition with immobilised ligand	1 µM	82
